Screening results from PubChem BioAssay.
PAFAH2 FP inh: PAFAH2 enzyme inhibitors, primary screen, biochemical, fluorescence polarization, human; Platelet-activating factor acetylhydrolase 2, cytoplasmic (Homo sapiens), Q99487; recombinant PAFAH2, FP-rhodamine activity probe; inhibition, % at 3.39 µM; 340,000 compounds, 0.99% hits;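 active = inhibition above the mean over all tested compounds plus 3 SD, cut at about 30% in these data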;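 also: inhibitors block probe labeling of enzyme so polarization drops; 0% = enzyme with DMSO and 100% = wells lacking PAFAH2 protein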
PAFAH1B2 inh: PAFAH1B2 enzyme inhibitors, primary screen, biochemical, fluorescence polarization, human. recombinant PAFAH1B2, FP-rhodamine activity probe. AID 492953, 2010. 340,000 compounds, 1.2% hits. Platelet-activating factor acetylhydrolase IB subunit alpha2 (Homo sapiens), P68402. inhibition, % at 3.39 µM;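 active = inhibition above the mean of all tested compounds plus 3 SD, cut at about 24% in these data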;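 also: 0% = enzyme with DMSO and 100% = wells lacking PAFAH1B2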
HTRA1 inh: HTRA1 serine protease inhibitors, primary screen, biochemical, fluorescence polarization, HTS; recombinant HTRA1, FP-rhodamine activity-based probe; inhibition, % at 5.96 µM; 340,000 compounds, 0.5% hits; in the data active = inhibition above about 36%;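 also: 0% = enzyme with DMSO and 100% = wells lacking enzyme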
Target sequence (Q92743 whole entry, looked up): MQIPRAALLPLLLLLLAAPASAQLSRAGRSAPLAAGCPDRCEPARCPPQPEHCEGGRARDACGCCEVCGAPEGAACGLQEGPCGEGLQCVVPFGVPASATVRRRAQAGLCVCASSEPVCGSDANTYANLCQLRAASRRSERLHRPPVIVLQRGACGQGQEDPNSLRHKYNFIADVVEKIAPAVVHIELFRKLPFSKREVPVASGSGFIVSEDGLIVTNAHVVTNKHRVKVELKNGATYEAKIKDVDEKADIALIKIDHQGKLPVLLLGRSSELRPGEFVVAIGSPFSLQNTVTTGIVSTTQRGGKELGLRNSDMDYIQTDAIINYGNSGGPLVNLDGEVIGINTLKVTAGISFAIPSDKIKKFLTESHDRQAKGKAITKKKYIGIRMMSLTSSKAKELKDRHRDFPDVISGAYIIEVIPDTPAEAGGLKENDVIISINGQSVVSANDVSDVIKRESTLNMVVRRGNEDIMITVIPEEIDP
mABHD4 FP: ABHD4 inhibitors, primary screen, biochemical, fluorescence polarization, mouse; (Lyso)-N-acylphosphatidylethanolamine lipase (Mus musculus), Q8VD66; purified mABHD4, FP-Rh probe fluorescence polarization; inhibition, % at 8.92 µM; 370,000 compounds, 0.54% hits; AID 720543, 2013;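 active = inhibition exceeding the mean over every tested compound plus 3 SD, cut at about 30% in these data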;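 also: 0% = plate median of compound wells and 100% = S159A mutant with DMSO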
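Assay system: mouse ABHD4 enzyme, wild type / Also added: fluorescent activity-based probe FP-Rh / Doses: single nominal dose of 8.92 µM, 0.89% DMSO final / Timing: 45 min compound pre-incubation plus 60 min probe step, 25 °C / Signal: FP readout, ex 525 nm / em 598 nm / Control set: S159A mutant/DMSO as 100%, compound-well median as 0%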
PAFAH1B3 FP inh: PAFAH1B3 enzyme inhibitors, primary screen, biochemical, fluorescence polarization, human | inhibition, % at 3.39 µM | recombinant PAFAH1B3, FP-rhodamine probe | 340,000 compounds, 0.28% hits;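 active = inhibition above the screen-wide average of all tested compounds plus 3 SD, cut at about 25% in these data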;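 also: 0% = enzyme with DMSO only and 100% = wells lacking PAFAH1B3 protein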
pPAFAH inh: pPAFAH enzyme inhibitors, primary screen, biochemical, fluorescence polarization, human | Platelet-activating factor acetylhydrolase (Homo sapiens), Q13093 | recombinant pPAFAH, FP-rhodamine probe fluorescence polarization | inhibition, % at 3.39 µM | 330,000 compounds, 1.5% hits | AID 463082, 2010;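 active = inhibition above the mean inhibition across the screen plus 3 SD, cut at about 25% in these data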;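 also: inhibitors block binding of the rhodamine activity-based probe so polarization drops; 0% = enzyme with DMSO and 100% = wells lacking pPAFAH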
* = called active by the depositor; . = no result given. This is a sample that favours compounds with a hit; in the whole collection about 2.8% have one here.

SMILES	PAFAH2 FP inh	PAFAH1B2 inh	HTRA1 inh	mABHD4 FP	PAFAH1B3 FP inh	pPAFAH inh
CCOc1ncccc1C(=O)OCC(=O)Nc1cc(C)ccc1C	13	1	0	0	-6	24
CCOCC(=O)OCC(=O)Nc1cc(OC)c([N+](=O)[O-])cc1C	8	2	-1	-6	12	3
Cc1cc(NC(=O)CSCc2ccccc2)no1	9	2	-9	1	2	3
CCCCn1nc(NS(=O)(=O)c2cccc3nonc23)c2cc3cccc(C)c3nc21	15	11	6	23	12	32*
O=C(Nc1nc2nc(-c3ccccc3)cc(=O)n2[nH]1)c1ccccc1	21	5	-7	-6	6	14
O=C(O)c1cccc(COc2ccc3c(c2)CCC3)c1	-3	48*	-2	-5	4	3
O=C(CSc1ccc(F)cc1)Nc1ccccc1N1CCOCC1	1	26*	-7	-1	13	1
Cc1ccc(NC(=O)CN(C)C(=O)c2ccc3[nH]c4c(c3c2)CC(C)CC4)cc1 (stereo not drawn)	-2	48*	-8	2	7	4
Cc1ccc(OCCn2c(CCNC(=O)c3ccc(F)cc3F)nc3ccccc32)cc1	.	.	.	-14	.	.
COc1ccc(Cc2nn3c(-c4ccccc4OC)nnc3s2)cc1	5	1	0	8	3	11
CCOC(=O)C1CCCN(CC(=O)Nc2nccs2)C1 (stereo not drawn)	2	2	-6	7	5	28*
OCCCNC(=S)Nc1ccc2nc(-c3ccccn3)c(-c3ccccn3)nc2c1	-6	5	-1	12	-4	6
Brc1cc2c(cc1CN1CCc3ccccc3C1)OCO2	-3	1	-7	-2	7	2
COc1ccc2c(c1)C[C@@H](CON1C(C)(C)CCCC1(C)C)N2S(=O)(=O)c1ccc(C)cc1	.	.	.	-5	.	.
N#Cc1c(Cl)nc(N/N=C/c2ccccc2)c(Cl)c1Cl	0	0	1	-5	1	29*
Oc1ccc2c(c1)C1CCCC1(N1CCOCC1)O2 (stereo not drawn)	5	5	-5	34*	14	19
COc1ccc2[nH]c(C(=O)N/N=C/c3ccccc3OC)cc2c1	-4	3	-16	-27	8	7
C[C@@H]1O[C@@H](O[C@H]2[C@H](O)[C@@H](O)[C@H](Oc3c(-c4ccc(O)c(O)c4)oc4cc(O)cc(O)c4c3=O)O[C@@H]2CO)[C@H](O)[C@H](O)[C@H]1O	-2	2	14	12	9	1
Cc1ccc(S(=O)(=O)N2c3ccccc3C[C@H]2CCC(=O)c2ccccc2)cc1	.	.	.	-5	.	.
CN(Cc1ccc(F)cc1)C(=O)c1cccc(S(=O)(=O)NCc2ccccc2)c1	-4	25*	-7	-1	5	7
COc1ccc(C2CC(c3ccccc3)=NN2c2ccc(N)cc2)cc1 (stereo not drawn)	5	6	23	8	-2	26*
CN(CCO)c1ccc2c(c1)Oc1ccccc1CN(Cc1cn(Cc3ccccc3C(F)(F)F)nn1)S2(=O)=O	.	.	.	-3	.	.
CC1CCN(S(=O)(=O)c2ccc(NC(=O)Cc3cccs3)cc2)CC1	2	31*	-20	-21	-1	13
Cc1ccc([N+](=O)[O-])c(-c2n[nH]c(=S)n2-c2cccc(Cl)c2)c1	5	31*	6	-1	10	3
Cc1ccc(C)c(NS(=O)(=O)c2ccc(-c3cnc(C4CC4)o3)cc2)c1	9	2	-41	-15	9	33*
SMILES	PAFAH2 FP inh	PAFAH1B2 inh	HTRA1 inh	mABHD4 FP	PAFAH1B3 FP inh	pPAFAH inh
O=c1c2ccccc2sc2ccc(NCCCN3CCOCC3)cc12	7	-11	4	13	9	16
CC(C)CNC(=O)CSc1ccc(Cl)cc1	2	26*	-1	-1	-2	3
Cc1ccc(S(=O)(=O)N(C)C)cc1NC(=O)COC(=O)CSc1ccccc1	15	18	2	1	6	28*
Cc1[nH]c2ccccc2c1C(=O)C(=O)NC1CC1	1	3	9	4	3	28*
O=C(C1CCCN(S(=O)(=O)c2cccc3ccccc23)C1)N1CCN(Cc2ccccc2)CC1 (stereo not drawn)	.	.	.	-6	.	.
COc1ccc(C2C(C(=O)N3CCN(c4ccccc4Cl)CC3)CC(=O)N2c2ccc(OC)cc2)cc1 (stereo not drawn)	.	.	.	2	.	.
CC(=O)c1cc(-c2ccc3[nH]ccc3c2)c(=O)n2c1CCC2	.	.	.	1	.	.
Cc1cc(=O)n2[nH]c(SCc3ccc(Cl)cc3)nc2n1	18	50*	-1	-5	-7	26*
COC1=C[C@H](C(=O)NCc2ccc(Cl)cc2)C(C)C(c2ccccc2)CC1=O (stereo partly drawn)	.	.	.	-7	.	.
COc1ccc(N(C)S(=O)(=O)c2cccc(C(=O)N3CCN(S(=O)(=O)c4ccc(C)cc4)CC3)c2)cc1	-2	55*	-13	2	9	7
CCN1Cc2nnn(CC3CCCCC3)c2-c2ccccc2S1(=O)=O	.	.	.	6	.	.
Nc1c(C(=O)NCc2ccco2)sc2nc3c(cc12)C(=O)CCC3	1	2	16	22	-7	28*
O=S(=O)(NOCc1ccc(Cl)cc1)c1ccc(Cl)cc1	15	56*	-10	-25	7	29*
Cc1cccc(NC(=O)CN2C(=O)CCSc3ccccc32)c1C	.	.	.	2	.	.
Cc1ccc(S(=O)(=O)Nc2cc(C)c(O)c(S(=O)(=O)c3ccc(C)cc3)c2)cc1	17	34*	-8	-6	8	5
Cc1ccc(CSCc2ccc(C(=O)O)o2)cc1	1	29*	-6	2	-1	24
COc1ccc(S(=O)(=O)Nc2ccc3c(c2)CC(=O)N([C@@H](C)CO)C[C@@H](C)[C@@H](CN(C)Cc2ccccc2)O3)cc1	3	38*	-18	-14	7	11
O=S(=O)(CC1NCc2cc(F)ccc21)NC1CCCC1 (stereo not drawn)	.	.	.	-3	.	.
COC(=O)[C@]12C[C@H](CC(=O)NCc3cccc(C(F)(F)F)c3)C(=O)N(Cc3ccco3)C1=C[C@H](C(C)C)O[C@@H]2C1CC1	.	.	.	-5	.	.
C/C=C/c1ccc([C@@H]2[C@H](CO)N(S(C)(=O)=O)[C@H]2CN(C)C(=O)CC)cc1	.	.	.	7	.	.
